Test results: ChEMBL document CHEMBL2062460, “Disubstituted thiourea derivatives and their activity on CNS: synthesis and biological evaluation” (Eur J Med Chem, 2012)
≈ marks a conversion by molar mass, not a printed value. Calls of active or inactive are those of the source. The rule behind the calls is not given here.

Tested on: Staphylococcus aureus
Experiment: Antibacterial activity against methicillin-susceptible Staphylococcus aureus clinical isolate 369/09 after 18 hrs by twofold serial agar dilution technique
Assay type: functional
Conditions: clinical isolate 369/09, 18 h
Summary of the method: (§1)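 Clinical isolates came from patients in Warsaw Medical University Hospitals and were classed as methicillin-susceptible or -resistant. MIC was determined by twofold serial agar dilution on Mueller–Hinton II agar (CLSI), 3.125–400 µg/mL in agar, with compounds in methanol or DMSO. Inoculum was 10^4 CFU/mL and plates were read after 18 h at 35 °C.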

SMILES	MIC
S=C(Nc1nc[nH]n1)Nc1ccccc1Br	50 µg/mL (≈ 168 µM)

Tested on: Escherichia coli
Experiment: Antibacterial activity against Escherichia coli ATCC 25922 at 400 ug/disc after 18 hrs by disc diffusion method
Assay type: functional, organism-based
Conditions: not given
Summary of the method: (§2)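 Disc diffusion per CLSI on Mueller–Hinton II agar; 9 mm paper discs loaded from methanol or DMSO solutions to 400 µg per disc, dried; growth inhibition zone diameter read after 18 h at 35 °C.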

SMILES	diameter of the inhibition zone (DIZ)
S=C(Nc1nc[nH]n1)Nc1ccccc1Br	inactive

Tested on: Staphylococcus epidermidis
Experiment: Antibacterial activity against methicillin-resistant Staphylococcus epidermidis clinical isolate 315/08 after 18 hrs by twofold serial agar dilution technique
Assay type: functional
Conditions: clinical isolate 315/08, 18 h
Summary of the method: as §1

SMILES	MIC
S=C(Nc1nc[nH]n1)Nc1ccccc1Br	100 µg/mL (≈ 335 µM)

Tested on: Staphylococcus epidermidis
Experiment: Antibacterial activity against methicillin-resistant Staphylococcus epidermidis clinical isolate 311/08 after 18 hrs by twofold serial agar dilution technique
Assay type: functional
Conditions: clinical isolate 311/08, 18 h
Summary of the method: as §1

SMILES	MIC
S=C(Nc1nc[nH]n1)Nc1ccccc1Br	100 µg/mL (≈ 335 µM)

Tested on: Staphylococcus aureus
Experiment: Antibacterial activity against methicillin-resistant Staphylococcus aureus clinical isolate 277/08 after 18 hrs by twofold serial agar dilution technique
Assay type: functional
Conditions: clinical isolate 277/08, 18 h
Summary of the method: as §1

SMILES	MIC
S=C(Nc1nc[nH]n1)Nc1ccccc1Br	50 µg/mL (≈ 168 µM)

Tested on: Micrococcus luteus
Experiment: Antibacterial activity against Micrococcus luteus ATCC 9341 after 18 hrs by twofold serial agar dilution technique
Assay type: functional
Conditions: ATCC 9341, 18 h

SMILES	MIC
S=C(Nc1nc[nH]n1)Nc1ccccc1Br	6.25 µg/mL (≈ 21 µM)

Tested on: Staphylococcus aureus
Experiment: Antibacterial activity against methicillin-susceptible Staphylococcus aureus clinical isolate 338/08 after 18 hrs by twofold serial agar dilution technique
Assay type: functional
Conditions: clinical isolate 338/08, 18 h
Summary of the method: as §1

SMILES	MIC
S=C(Nc1nc[nH]n1)Nc1ccccc1Br	50 µg/mL (≈ 168 µM)

Tested on: Staphylococcus epidermidis
Experiment: Antibacterial activity against methicillin-resistant Staphylococcus epidermidis clinical isolate 318/08 after 18 hrs by twofold serial agar dilution technique
Assay type: functional
Conditions: clinical isolate 318/08, 18 h
Summary of the method: as §1

SMILES	MIC
S=C(Nc1nc[nH]n1)Nc1ccccc1Br	50 µg/mL (≈ 168 µM)

Tested on: Staphylococcus aureus
Experiment: Antibacterial activity against methicillin-resistant Staphylococcus aureus clinical isolate 309/08 after 18 hrs by twofold serial agar dilution technique
Assay type: functional
Conditions: clinical isolate 309/08, 18 h
Summary of the method: as §1

SMILES	MIC
S=C(Nc1nc[nH]n1)Nc1ccccc1Br	50 µg/mL (≈ 168 µM)

Tested on: Staphylococcus aureus
Experiment: Antibacterial activity against methicillin-resistant Staphylococcus aureus clinical isolate 325/09 after 18 hrs by twofold serial agar dilution technique
Assay type: functional
Conditions: clinical isolate 325/09, 18 h
Summary of the method: as §1

SMILES	MIC
S=C(Nc1nc[nH]n1)Nc1ccccc1Br	50 µg/mL (≈ 168 µM)

Tested on: Staphylococcus aureus
Experiment: Antibacterial activity against methicillin-resistant Staphylococcus aureus clinical isolate 376/09 after 18 hrs by twofold serial agar dilution technique
Assay type: functional
Conditions: clinical isolate 376/09, 18 h
Summary of the method: as §1

SMILES	MIC
S=C(Nc1nc[nH]n1)Nc1ccccc1Br	50 µg/mL (≈ 168 µM)

Tested on: Staphylococcus epidermidis
Experiment: Antibacterial activity against methicillin-resistant Staphylococcus epidermidis clinical isolate 316/08 after 18 hrs by twofold serial agar dilution technique
Assay type: functional
Conditions: clinical isolate 316/08, 18 h
Summary of the method: as §1

SMILES	MIC
S=C(Nc1nc[nH]n1)Nc1ccccc1Br	100 µg/mL (≈ 335 µM)

Tested on: Proteus vulgaris
Experiment: Antibacterial activity against Proteus vulgaris NCTC 4635 at 400 ug/disc after 18 hrs by disc diffusion method
Assay type: functional, organism-based
Conditions: not given
Summary of the method: as §2

SMILES	diameter of the inhibition zone (DIZ)
S=C(Nc1nc[nH]n1)Nc1ccccc1Br	inactive

Tested on: Staphylococcus aureus
Experiment: Antibacterial activity against Staphylococcus aureus ATCC 25923 at 400 ug/disc after 18 hrs by disc diffusion method
Assay type: functional
Conditions: ATCC 25923, 18 h, read-out: DIZ
Summary of the method: as §2

SMILES	zone of inhibition at 400 µg/disc
S=C(Nc1nc[nH]n1)Nc1ccccc1Br	13 mm

Tested on: Staphylococcus aureus
Experiment: Antibacterial activity against Staphylococcus aureus NCTC 4163 after 18 hrs by twofold serial agar dilution technique
Assay type: functional
Conditions: NCTC 4163, 18 h
Summary of the method: (§3)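 Twofold serial agar dilution on Mueller–Hinton II agar, following CLSI guidelines. Compounds were dissolved in methanol or DMSO and tested at final agar concentrations of 3.125–400 µg/mL. Final inoculum was 10^4 CFU/mL.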

SMILES	MIC
S=C(Nc1nc[nH]n1)Nc1ccccc1Br	50 µg/mL (≈ 168 µM)

Tested on: Candida parapsilosis
Experiment: Antifungal activity against Candida parapsilosis ATCC 22019 at 400 ug/disc after 18 hrs by disc diffusion method
Assay type: functional, organism-based
Conditions: not given
Summary of the method: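 Yeasts tested by disc diffusion (CLSI) on RPMI agar with 2% glucose; 9 mm paper discs bearing 400 µg compound from methanol or DMSO solution; inhibition zone diameter read after 18 h at 35 °C.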

SMILES	diameter of the inhibition zone (DIZ)
S=C(Nc1nc[nH]n1)Nc1ccccc1Br	inactive

Tested on: Staphylococcus aureus
Experiment: Antibacterial activity against methicillin-susceptible Staphylococcus aureus clinical isolate 261/08 after 18 hrs by twofold serial agar dilution technique
Assay type: functional
Conditions: clinical isolate 261/08, 18 h
Summary of the method: as §1

SMILES	MIC
S=C(Nc1nc[nH]n1)Nc1ccccc1Br	50 µg/mL (≈ 168 µM)

Tested on: Bordetella bronchiseptica
Experiment: Antibacterial activity against Bordetella bronchiseptica ATCC 4617 at 400 ug/disc after 18 hrs by disc diffusion method
Assay type: functional, organism-based
Conditions: not given
Summary of the method: as §2

SMILES	diameter of the inhibition zone (DIZ)
S=C(Nc1nc[nH]n1)Nc1ccccc1Br	inactive

Tested on: Bacillus cereus
Experiment: Antibacterial activity against Bacillus cereus ATCC 11778 at 400 ug/disc after 18 hrs by disc diffusion method
Assay type: functional
Conditions: ATCC 11778, 18 h, read-out: DIZ
Summary of the method: as §2

SMILES	zone of inhibition at 400 µg/disc
S=C(Nc1nc[nH]n1)Nc1ccccc1Br	12 mm

Tested on: Escherichia coli
Experiment: Antibacterial activity against Escherichia coli ATCC 10538 at 400 ug/disc after 18 hrs by disc diffusion method
Assay type: functional, organism-based
Conditions: not given
Summary of the method: as §2

SMILES	diameter of the inhibition zone (DIZ)
S=C(Nc1nc[nH]n1)Nc1ccccc1Br	inactive

Tested on: Staphylococcus epidermidis
Experiment: Antibacterial activity against methicillin-resistant Staphylococcus epidermidis clinical isolate 342/09 after 18 hrs by twofold serial agar dilution technique
Assay type: functional
Conditions: clinical isolate 342/09, 18 h
Summary of the method: as §1

SMILES	MIC
S=C(Nc1nc[nH]n1)Nc1ccccc1Br	50 µg/mL (≈ 168 µM)

Tested on: Enterococcus hirae
Experiment: Antibacterial activity against Enterococcus hirae ATCC 10541 at 400 ug/disc after 18 hrs by disc diffusion method
Assay type: functional
Conditions: ATCC 10541, 18 h, read-out: DIZ
Summary of the method: as §2

SMILES	zone of inhibition at 400 µg/disc
S=C(Nc1nc[nH]n1)Nc1ccccc1Br	13 mm

Tested on: Staphylococcus aureus
Experiment: Antibacterial activity against methicillin-susceptible Staphylococcus aureus clinical isolate 367/09 after 18 hrs by twofold serial agar dilution technique
Assay type: functional
Conditions: clinical isolate 367/09, 18 h
Summary of the method: as §1

SMILES	MIC
S=C(Nc1nc[nH]n1)Nc1ccccc1Br	50 µg/mL (≈ 168 µM)

Tested on: Bacillus subtilis
Experiment: Antibacterial activity against Bacillus subtilis ATCC 6633 at 400 ug/disc after 18 hrs by disc diffusion method
Assay type: functional
Conditions: ATCC 6633, 18 h, read-out: DIZ
Summary of the method: as §2

SMILES	zone of inhibition at 400 µg/disc
S=C(Nc1nc[nH]n1)Nc1ccccc1Br	17 mm

Tested on: Staphylococcus aureus
Experiment: Antibacterial activity against methicillin-resistant Staphylococcus aureus clinical isolate 307/08 after 18 hrs by twofold serial agar dilution technique
Assay type: functional
Conditions: clinical isolate 307/08, 18 h
Summary of the method: as §1

SMILES	MIC
S=C(Nc1nc[nH]n1)Nc1ccccc1Br	50 µg/mL (≈ 168 µM)

Tested on: Staphylococcus aureus
Experiment: Antibacterial activity against methicillin-susceptible Staphylococcus aureus clinical isolate 339/09 after 18 hrs by twofold serial agar dilution technique
Assay type: functional
Conditions: clinical isolate 339/09, 18 h
Summary of the method: as §1

SMILES	MIC
S=C(Nc1nc[nH]n1)Nc1ccccc1Br	50 µg/mL (≈ 168 µM)

Tested on: Pseudomonas aeruginosa
Experiment: Antibacterial activity against Pseudomonas aeruginosa NCTC 6749 at 400 ug/disc after 18 hrs by disc diffusion method
Assay type: functional, organism-based
Conditions: not given
Summary of the method: as §2

SMILES	diameter of the inhibition zone (DIZ)
S=C(Nc1nc[nH]n1)Nc1ccccc1Br	inactive

Tested on: Staphylococcus aureus
Experiment: Antibacterial activity against methicillin-resistant Staphylococcus aureus clinical isolate 356/09 after 18 hrs by twofold serial agar dilution technique
Assay type: functional
Conditions: clinical isolate 356/09, 18 h
Summary of the method: as §1

SMILES	MIC
S=C(Nc1nc[nH]n1)Nc1ccccc1Br	50 µg/mL (≈ 168 µM)

Tested on: Staphylococcus epidermidis
Experiment: Antibacterial activity against methicillin-resistant Staphylococcus epidermidis clinical isolate 341/09 after 18 hrs by twofold serial agar dilution technique
Assay type: functional
Conditions: clinical isolate 341/09, 18 h
Summary of the method: as §1

SMILES	MIC
S=C(Nc1nc[nH]n1)Nc1ccccc1Br	100 µg/mL (≈ 335 µM)

Tested on: Bacillus cereus
Experiment: Antibacterial activity against Bacillus cereus ATCC 11778 after 18 hrs by twofold serial agar dilution technique
Assay type: functional
Conditions: ATCC 11778, 18 h

SMILES	MIC
S=C(Nc1nc[nH]n1)Nc1ccccc1Br	25 µg/mL (≈ 83.8 µM)

Tested on: Staphylococcus epidermidis
Experiment: Antibacterial activity against methicillin-resistant Staphylococcus epidermidis clinical isolate 377/09 after 18 hrs by twofold serial agar dilution technique
Assay type: functional
Conditions: clinical isolate 377/09, 18 h
Summary of the method: as §1

SMILES	MIC
S=C(Nc1nc[nH]n1)Nc1ccccc1Br	50 µg/mL (≈ 168 µM)

Tested on: Staphylococcus aureus
Experiment: Antibacterial activity against Staphylococcus aureus ATCC 6538 at 400 ug/disc after 18 hrs by disc diffusion method
Assay type: functional
Conditions: ATCC 6538, 18 h, read-out: DIZ
Summary of the method: as §2

SMILES	zone of inhibition at 400 µg/disc
S=C(Nc1nc[nH]n1)Nc1ccccc1Br	12 mm

Tested on: Micrococcus luteus
Experiment: Antibacterial activity against Micrococcus luteus ATCC 10240 at 400 ug/disc after 18 hrs by disc diffusion method
Assay type: functional
Conditions: ATCC 10240, 18 h, read-out: DIZ
Summary of the method: as §2

SMILES	zone of inhibition at 400 µg/disc
S=C(Nc1nc[nH]n1)Nc1ccccc1Br	15 mm

Tested on: not listed separately
Experiment: Cytotoxicity against human MT4 cells after 96 hrs by MTT assay
Assay type: cell-based
Conditions: not given

SMILES	CC50 at 96 h
S=C(Nc1nc[nH]n1)Nc1ccccc1Br	> 100 µM

Tested on: Staphylococcus aureus
Experiment: Antibacterial activity against methicillin-resistant Staphylococcus aureus clinical isolate 275/08 after 18 hrs by twofold serial agar dilution technique
Assay type: functional
Conditions: clinical isolate 275/08, 18 h
Summary of the method: as §1

SMILES	MIC
S=C(Nc1nc[nH]n1)Nc1ccccc1Br	100 µg/mL (≈ 335 µM)

Tested on: Staphylococcus aureus
Experiment: Antibacterial activity against Staphylococcus aureus ATCC 29213 after 18 hrs by twofold serial agar dilution technique
Assay type: functional
Conditions: ATCC 29213, 18 h
Summary of the method: as §3

SMILES	MIC
S=C(Nc1nc[nH]n1)Nc1ccccc1Br	50 µg/mL (≈ 168 µM)

Tested on: Staphylococcus aureus
Experiment: Antibacterial activity against methicillin-resistant Staphylococcus aureus clinical isolate 306/08 after 18 hrs by twofold serial agar dilution technique
Assay type: functional
Conditions: clinical isolate 306/08, 18 h
Summary of the method: as §1

SMILES	MIC
S=C(Nc1nc[nH]n1)Nc1ccccc1Br	50 µg/mL (≈ 168 µM)
